CR mimetic SO = lowers age-related superoxide in aged yeast cells; superoxide response (% of plate mean), % at 10 µM; AID 2690; S. cerevisiae aged cells, superoxide DHE fluorescence; stronger effect = lower value; 330,000 tested, 0.18% active;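 active means superoxide response under a set limit, about three screen SD below normal, cut at about 65% in these data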;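 further: yeast aged for seven days with compound at 30 °C before DHE staining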
AI-2 QS mod = Vibrio harveyi AI-2 quorum sensing modulation | Vibrio harveyi JMH597 AI-2 luminescence/OD600 ratio, 9 h; stronger effect = lower value; strain lacks LuxN and CqsS sensors; 0 = neutral-control median | activity change, % at 7.5 µM | 300,000 tested, 0.4% active | AID 2094; in the data active means activity change below about -75%, passing the limit was not always enough;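 further: luminescence divided by OD600 gain over 9 h not by final OD600 alone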
V-ATPase pH = yeast V-ATPase proton transport regulation by pHLuorin; S. cerevisiae, pHLuorin cytosolic pH fluorescence; 350,000 tested, 0.37% active; response, % at 10 µM; AID 504577; in the data active means response mostly above about 7.3%, no sharp cut-off; inactive means mostly below about 5.4%; further: actives read high
T cruzi inh = T. cruzi replication inhibition; T. cruzi beta-gal in NIH3T3, luminescence, 90 h; inhibition, % (test concentration not listed); 300,000 tested, 1.4% active;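 active means mean inhibition across valid replicates above about 55%, limit read from the data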;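 further: signal also drops with host cell toxicity which is not excluded here; higher percent means less beta-gal luminescence so fewer parasites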
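Assay system: NIH/3T3 fibroblasts plus reporter T. cruzi. Amount: NIH/3T3 cells, 5,000 per well. Buffer or medium: DMEM, 2% fetal bovine serum. Doses: compound pinned at 50 nL/well, DMSO. Schedule: ≥90 h infection period, 3 h prior cell attachment. Signal: luminescent β-galactosidase signal after 60 min lysis. Read-out: parasite load inhibition, %.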
NRP1-CendR mod = modulators of CendR peptide binding to human neuropilin-1; O14786; FAM-RPARPAR peptide binding to NRP-1, fluorescence polarization; inhibition, % at 25 µM; 360,000 tested, 0.85% active; AID 602438;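 active means inhibition or corrected inhibition above about 18%, plus a signal ratio from 0.5 to 1.5, limit read from the data, passing the limit was not always enough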
Target sequence (O14786 whole entry, looked up): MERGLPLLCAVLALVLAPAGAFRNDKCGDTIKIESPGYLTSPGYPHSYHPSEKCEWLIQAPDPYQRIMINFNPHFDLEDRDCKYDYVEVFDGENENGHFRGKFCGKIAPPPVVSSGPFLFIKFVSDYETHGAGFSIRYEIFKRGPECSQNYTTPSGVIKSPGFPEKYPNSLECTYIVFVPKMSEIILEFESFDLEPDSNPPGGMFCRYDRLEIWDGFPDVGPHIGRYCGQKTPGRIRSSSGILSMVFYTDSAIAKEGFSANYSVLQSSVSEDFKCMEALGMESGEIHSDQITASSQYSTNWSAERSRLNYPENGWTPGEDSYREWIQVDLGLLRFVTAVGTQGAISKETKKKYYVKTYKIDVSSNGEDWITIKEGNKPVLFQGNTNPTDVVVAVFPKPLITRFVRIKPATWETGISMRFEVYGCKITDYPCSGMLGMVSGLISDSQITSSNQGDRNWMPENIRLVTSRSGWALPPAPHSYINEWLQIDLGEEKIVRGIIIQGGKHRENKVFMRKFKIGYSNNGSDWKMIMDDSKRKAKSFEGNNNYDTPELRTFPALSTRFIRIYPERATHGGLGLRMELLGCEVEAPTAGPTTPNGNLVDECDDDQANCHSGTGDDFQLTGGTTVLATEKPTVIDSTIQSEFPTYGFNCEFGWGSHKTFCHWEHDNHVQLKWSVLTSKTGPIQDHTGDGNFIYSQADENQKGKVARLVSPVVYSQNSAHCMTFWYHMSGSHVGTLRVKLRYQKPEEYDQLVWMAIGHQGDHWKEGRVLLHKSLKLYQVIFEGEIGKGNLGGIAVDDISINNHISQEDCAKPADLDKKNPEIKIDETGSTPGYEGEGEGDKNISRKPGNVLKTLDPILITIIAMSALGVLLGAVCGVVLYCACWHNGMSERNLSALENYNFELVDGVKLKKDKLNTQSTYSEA
HIF activator = HIF pathway transcriptional activation. activation, % at 7.5 µM (by protocol). 300,000 tested, 0.32% active. U2OS HRE-luciferase reporter, luminescence; normalized: DMSO 0%, desferrioxamine 100%. AID 1910;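 active means mean activation of at least 10% of the iron chelator positive control signal, with at least half of replicates also reaching 10%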
Superoxide pick = yeast aging superoxide inhibition, cherry pick confirmation. shares compounds with CR mimetic SO. S. cerevisiae aging, superoxide DHE fluorescence; stronger effect = lower value. superoxide response (% of plate), % at 10 µM. 850 tested, 1% active;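 active means superoxide signal below 65% of the plate average of sample wells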;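 further: cells aged with compound for 7 days at 30 degrees C before staining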
DHE fluor count = DHE fluorescence interference, counter-screen artifact; shares compounds with CR mimetic SO; S. cerevisiae BY4741, flow cytometry; stronger effect = lower value; fluorescence response, % at 10 µM; 850 tested, under 10 active;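 active means fluorescence response below 15%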;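 further: lower means stronger quenching of DHE signal or ROS scavenging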
Large screens that a line does not name were inactive (follow-up assays come after a bar, where shown). The list is not random: actives were taken first. Their share in the collection is about 3%.

O=C1CN(S(=O)(=O)c2cc(Br)ccc2Br)CCN1	none (no result: AI-2 QS mod, T cruzi inh, HIF activator)
CCN(CC)CCN(Cc1cc2cc3c(cc2[nH]c1=O)OCCO3)C(=S)NCCCOC	none
CC1Oc2ccccc2N(CC(=O)c2ccccc2)C1=O (centres undefined)	CR mimetic SO 60 | Superoxide pick inactive | DHE fluor count inactive
CCn1c2ccc(/C(C)=N\O)cc2c2cc(/C(C)=N\O)ccc21	none (no result: T cruzi inh) | Superoxide pick inactive | DHE fluor count inactive
Cc1ccccc1C(=O)NC1CCN(CC(=O)Nc2ccc(N(C)C)cc2)CC1	none
Cc1cc(C)cc(N(C(=O)CNS(=O)(=O)c2ccccc2)C(C(=O)NCc2ccccc2)c2ccc(C)o2)c1 (centres undefined)	none
O=C(Nc1ccc(Cl)cc1)Nc1cccc(C(=O)O)c1	none
O=C(Nc1ccc2nc3ccccc3nc2c1)c1ccc(Br)cc1	none | Superoxide pick inactive | DHE fluor count inactive
OCCN(CC#CCn1c2ccccc2c2ccccc21)CCO	none | Superoxide pick inactive | DHE fluor count inactive
O=C(CN1CCN(c2ccccn2)CC1)Nc1ccccc1Br	none | Superoxide pick inactive | DHE fluor count inactive
Cc1ccc2c(C)c(C(=O)NCC3CCOCC3)oc2c1C	none (no result: CR mimetic SO, AI-2 QS mod, T cruzi inh, HIF activator)
Cc1ccnc(NC(=O)CN2C(=O)c3ccccc3C2=O)c1	none
COc1ccccc1NC(=O)CN1CCN(c2ccccn2)CC1	none | Superoxide pick inactive | DHE fluor count inactive
Cc1cccc(-c2cc3nc(-c4ccccc4)cc(=O)n3[nH]2)c1	none | Superoxide pick inactive | DHE fluor count inactive
O=C(CCN1CCCCC1)Nc1cccc(Br)c1	none
Cc1cc[n+](CC[n+]2ccc(C)cc2)cc1	none
C=CCOc1ccccc1CN1CCC(Oc2ccc(C(=O)N3CCCC3)cc2)CC1	CR mimetic SO 65 | Superoxide pick inactive | DHE fluor count inactive
O=C(CSc1ncccn1)N/N=C/c1cccs1	none
Cc1ccc(NC(=O)CN2CCN(c3ccccn3)CC2)c(Cl)c1	none | Superoxide pick inactive | DHE fluor count inactive
COc1ccc(CCNC(=O)CCNS(=O)(=O)c2cccc(Cl)c2)cc1OC	CR mimetic SO 58.8 | Superoxide pick inactive | DHE fluor count inactive
Cc1ccc(F)cc1NC(=O)CN1CCN(c2ccccn2)CC1	none | Superoxide pick inactive | DHE fluor count inactive
Cc1c(NC(=O)CN2C(=O)NC(C)(c3ccc(Cl)cc3)C2=O)c(=O)n(-c2ccccc2)n1C (centres undefined)	none
N#C/C(=C\c1cn(CCOc2ccccc2F)c2ccccc12)C(=O)NCc1cccs1	none
COC(=O)c1ccccc1NS(=O)(=O)c1ccc(F)cc1	none | Superoxide pick inactive | DHE fluor count inactive
COc1cccc(C2CC(c3ccccc3Cl)n3nnnc3N2)c1 (centres undefined)	none
COc1ccc(NC(=O)CSc2ccccc2)cc1S(=O)(=O)N1CCCCC1	none
O=C(Cc1ccc(Cl)cc1)N1CCC2(CC1)NCCc1[nH]cnc12	CR mimetic SO 64 | Superoxide pick inactive | DHE fluor count inactive
CNC(=O)c1ccc(Nc2nnc(-c3ccc(C)c(S(N)(=O)=O)c3)c3ccccc23)cc1	none | Superoxide pick inactive | DHE fluor count inactive
Cn1c(CN2CCN(C(=O)c3ccco3)CC2)nc2cc([N+](=O)[O-])ccc21	none
CC(O)(c1ccccc1)c1nc(-c2ccccc2)cs1 (centres undefined)	none (no result: CR mimetic SO, AI-2 QS mod, V-ATPase pH, T cruzi inh, HIF activator)
CC(NC(=O)c1ccccc1Cl)C(=O)O (centres undefined)	none (no result: HIF activator)
Cc1noc(C)c1C(=O)NC(C)C1CCCO1 (centres undefined)	none
CC(C)(C)c1ccc(-n2ncc3c2CCCC3NC(=O)c2csnn2)cc1 (centres undefined)	CR mimetic SO 58 | Superoxide pick inactive | DHE fluor count inactive
CCOc1ccc(/C=N/OCC(=O)Nc2cc(C)on2)cc1	none
NS(=O)(=O)c1ccc(NS(=O)(=O)c2ccc(Br)cc2)cc1	none | Superoxide pick inactive | DHE fluor count inactive
CCn1c(C)nc2c(=O)oc3ccccc3c21	CR mimetic SO 65.1 | Superoxide pick inactive | DHE fluor count inactive
CCOC(=O)Cc1csc(Nc2c(C)n(C)n(-c3ccccc3)c2=O)n1	none
S=C(Nc1cccc2ccccc12)NN1CCCCCC1	none (no result: CR mimetic SO, AI-2 QS mod, T cruzi inh, HIF activator)
Cc1ccccc1C(=O)Nn1cnc2ccccc2c1=O	none
O=C(NCC(=O)N(c1ccccc1)C(C(=O)NC1CCCC1)c1cccnc1)c1cccs1 (centres undefined)	none (no result: HIF activator)
COC(=O)c1ccc(CNC(=O)c2ccc(OC)c(S(=O)(=O)NC3CC3)c2)cc1	none (no result: CR mimetic SO, AI-2 QS mod, T cruzi inh, HIF activator)
O=C(c1ccc(-c2ccccc2)cc1)N1CCCC1	none
COc1ccc(C2NC(=S)N(c3ccccc3)C(C)=C2C(=O)Nc2ccccc2)cc1 (centres undefined)	none
CNc1nc(N)nc(OC(C(F)(F)F)C(F)(F)F)n1	none
N#Cc1ccccc1NC(=O)CN1CCN(c2ccccn2)CC1	none | Superoxide pick inactive | DHE fluor count inactive
O=C1N=C(N2CCCC2)S/C1=C\c1cn[nH]c1-c1ccccc1	none (no result: V-ATPase pH, NRP1-CendR mod)
CCc1ccc(CN2CCC(CO)(CC3CCCCO3)CC2)o1 (centres undefined)	none
O=C(CN(C(=O)Cn1nnc(-c2ccc(F)cc2)n1)c1cnc2ccccc2c1)NCC1CCCO1 (centres undefined)	none
O=C(Cc1ccccc1F)Nc1cc(S(=O)(=O)N2CCOCC2)ccc1N1CCCC1	none (no result: AI-2 QS mod, V-ATPase pH, T cruzi inh, HIF activator) | Superoxide pick inactive | DHE fluor count inactive
CCN1CCN(C(=O)C(=O)c2c(C)[nH]c3ccccc23)CC1	none
C[C@]12CCC3C(CC[C@H]4CCCC[C@]34C)C1CC[C@@]2(O)CNCCO (some centres undefined)	none | Superoxide pick inactive | DHE fluor count inactive
O=C(COC(=O)c1ccco1)c1ccc(S(=O)(=O)N2CCCCC2)cc1	none
Cc1nn(-c2nnc(NCc3ccccc3)nn2)c(C)c1Br	CR mimetic SO 63.4 | Superoxide pick inactive | DHE fluor count inactive
CN(C(=O)COC(=O)c1cnc(Cl)c(Cl)c1)C1CCS(=O)(=O)C1 (centres undefined)	none
COC(=O)[C@H](Cc1ccccc1)NC(=O)[C@@H](N)CC(=O)OCc1ccccc1	CR mimetic SO 65 (no result: AI-2 QS mod, T cruzi inh, HIF activator) | Superoxide pick inactive | DHE fluor count inactive
COc1ccc(CC(=O)OCC(=O)Nc2ccc(C(=O)Nc3ccc(OC)cc3)cc2)cc1	none
Cc1ccc(C(=O)NC(=S)Nc2ccccc2C(F)(F)F)c(C)c1	none
CCOc1ccc(OCC)c(NC(=O)CSc2nnnn2CC)c1	none
